Tests used:
Staphylococcus aureus [1] = assay: Growth inhibition of Staphylococcus aureus MRSA252; type: organism-based; conditions: in vitro
Procedure, shortened: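 Compound alone was two-fold serially diluted in cation-adjusted Mueller-Hinton II broth containing 2.4% DMSO. Bacteria were inoculated at 5 × 10⁵ CFU mL⁻¹ and incubated at 36 °C for 16–20 h. The MIC was read in triplicate.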

Staphylococcus aureus [2] = assay: Potentiation of oxacillin-induced antibacterial activity against Staphylococcus aureus MRSA252 assessed as oxacillin MIC at 20 uM (reference value: 256 ug/ml); type: functional
Staphylococcus aureus [3] = assay: Potentiation of oxacillin-induced antibacterial activity against Staphylococcus aureus NRS70 assessed as oxacillin MIC at 20 uM; type: functional
Staphylococcus aureus [4] = assay: Potentiation of oxacillin-induced antibacterial activity against methicillin/oxacillin/tetracycline-resistant Staphylococcus aureus NRS100 assessed as oxacillin MIC at 20 uM; type: functional
Procedure, shortened: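 Oxacillin MIC measured with the synthetic potentiator held at a fixed 20 μM. Two-fold serial dilution in cation-adjusted Mueller-Hinton II broth containing 2.4% DMSO. Inoculum 5 × 10⁵ CFU mL⁻¹, incubated at 36 °C for 16–20 h. Run in triplicate.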

Staphylococcus aureus [5] = assay: Potentiation of oxacillin-induced antibacterial activity against Staphylococcus aureus MRSA252 assessed as fold reduction in oxacillin MIC at 20 uM relative to oxacillin alone; type: functional
Staphylococcus aureus [6] = assay: Potentiation of oxacillin-induced antibacterial activity against Staphylococcus aureus NRS386 assessed as oxacillin MIC at 20 uM; type: functional; conditions: USA700 NRS386

SMILES | MIC (Staphylococcus aureus [2]) | growth inhibition (GI) (Staphylococcus aureus [1]) | MIC (Staphylococcus aureus [3]) | MIC (Staphylococcus aureus [4]) | fold change (FC) (Staphylococcus aureus [5]) | MIC (Staphylococcus aureus [6])
Cc1ccc(S(=O)(=O)N(CCO)c2ccccc2CN(C)C(=O)/C=C/c2ccc(C(F)(F)F)cc2)cc1 | 2 mg/L | Non-Toxic | 16 mg/L | 4 mg/L | 128 | 4 mg/L
CCc1ccc(S(=O)(=O)N(CCO)c2ccccc2CN(C)C(=O)/C=C/c2ccc(C(F)(F)F)cc2)cc1 | 4 mg/L | Non-Toxic | 16 mg/L | 16 mg/L | 64 | 8 mg/L
C=CCN(Cc1ccccc1N(CCO)S(=O)(=O)c1ccc(OC)cc1)C(C)C | ≥ 256 mg/L | Non-Toxic |  |  |  | 
Cc1ccc(S(=O)(=O)N(CCO)c2ccccc2CN(C)C(=O)/C=C/c2ccc(Cl)cc2Cl)cc1 | ≥ 256 mg/L | Non-Toxic |  |  |  | 
Cc1ccc(S(=O)(=O)N(CCO)c2ccccc2CN(C)C(=O)c2ccc(Cl)cc2)cc1 | ≥ 256 mg/L | Non-Toxic |  |  |  | 
CC(=O)Nc1ccc(/C=C/C(=O)N(C)Cc2ccccc2N(CCO)S(=O)(=O)c2ccc(C)cc2)cc1 | ≥ 256 mg/L | Non-Toxic |  |  |  | 
C=CCN(C)Cc1ccccc1N(CCO)S(=O)(=O)c1ccc(Cl)cc1 | ≥ 256 mg/L | Non-Toxic |  |  |  | 
Cc1ccc(S(=O)(=O)N(CCO)c2ccccc2CN(C(=O)/C=C/c2ccc(C(F)(F)F)cc2)C2CC2)cc1 | ≥ 256 mg/L | Non-Toxic |  |  |  | 
Cc1ccc(S(=O)(=O)N(CCO)c2ccccc2CN(C)C(=O)CCc2ccc(Cl)cc2)cc1 | ≥ 256 mg/L | Non-Toxic |  |  |  | 
Cc1ccc(S(=O)(=O)N(CCO)c2ccccc2CN(C)C(=O)/C=C/c2ccc(F)cc2)cc1 | ≥ 256 mg/L | Non-Toxic |  |  |  | 
CN(C/C=C/c1ccc(Cl)cc1)Cc1ccccc1N(CCO)S(=O)(=O)Cc1ccccc1 | ≥ 256 mg/L | Non-Toxic |  |  |  | 
Cc1ccc(S(=O)(=O)N(CCO)c2ccccc2CN(C)C(=O)c2ccc3cc(Br)ccc3c2)cc1 | ≥ 256 mg/L | Non-Toxic |  |  |  | 
Cc1ccc(S(=O)(=O)N(CCO)c2ccccc2CN(C)C(=O)/C=C/c2ccc(Cl)cc2)cc1 | 2 mg/L | Non-Toxic | 8 mg/L | 2 mg/L | 128 | 4 mg/L
Cc1ccc(S(=O)(=O)N(CCO)c2ccccc2CN(C)C(=O)COc2ccc(Cl)cc2)cc1 | ≥ 256 mg/L | Non-Toxic |  |  |  | 
CN(Cc1ccccc1N(CCO)S(=O)(=O)c1ccc(F)cc1)C(=O)/C=C/c1ccc(Cl)cc1 | 4 mg/L | Non-Toxic | 8 mg/L | 1 mg/L | 64 | 1 mg/L
CN(Cc1ccccc1N(CCO)S(=O)(=O)c1ccc(F)cc1)C(=O)/C=C/c1ccc(C(F)(F)F)cc1 | 2 mg/L | Non-Toxic | 16 mg/L | 2 mg/L | 128 | 8 mg/L
Cc1ccc(S(=O)(=O)N(CCO)c2ccccc2CN(C)C(=O)/C=C/c2ccc(-c3ccc(Cl)cc3)o2)cc1 | ≥ 256 mg/L | Non-Toxic |  |  |  | 
CCN(Cc1ccccc1N(CCO)S(=O)(=O)c1ccc(C)cc1)C(=O)/C=C/c1ccc(C(F)(F)F)cc1 | ≥ 256 mg/L | Non-Toxic |  |  |  | 
Cc1ccc(S(=O)(=O)N(CCO)c2ccccc2C(=O)N(C)C/C=C/c2ccc(Cl)cc2)cc1 | ≥ 256 mg/L | Non-Toxic |  |  |  | 
Cc1ccc(S(=O)(=O)N(CCO)c2ccccc2CN(C)C(=O)/C=C/c2cccnc2)cc1 | ≥ 256 mg/L | Non-Toxic |  |  |  | 
Cc1ccc(S(=O)(=O)N(CCO)c2cccc(CN(C)C(=O)/C=C/c3ccc(C(F)(F)F)cc3)c2)cc1 | ≥ 256 mg/L | Non-Toxic |  |  |  | 
Cc1ccc(S(=O)(=O)N(CCO)c2ccccc2CN(C)C(=O)/C=C/c2ccc(C(F)(F)F)cc2)cc1F | 4 mg/L | Non-Toxic | 16 mg/L | 2 mg/L | 64 | 8 mg/L
CN(Cc1ccccc1N(CCO)S(=O)(=O)c1ccccc1)C(=O)/C=C/c1ccc(C(F)(F)F)cc1 | 4 mg/L | Non-Toxic | 16 mg/L | 2 mg/L | 64 | 2 mg/L
Cc1ccc(S(=O)(=O)N(CCO)c2ccccc2CNC(=O)/C=C/c2ccc(C(F)(F)F)cc2)cc1 | ≥ 256 mg/L | Non-Toxic |  |  |  | 
C=CCN(C)Cc1ccccc1N(CCO)S(=O)(=O)c1ccc(C)cc1 | ≥ 256 mg/L | Non-Toxic |  |  |  | 

More lines, main results first:

MIC (Staphylococcus aureus [2]) | SMILES | growth inhibition (GI) (Staphylococcus aureus [1]) | MIC (Staphylococcus aureus [3]) | MIC (Staphylococcus aureus [4]) | fold change (FC) (Staphylococcus aureus [5]) | MIC (Staphylococcus aureus [6])
128 mg/L | COc1ccc(S(=O)(=O)N(CCO)c2ccccc2CN(C)C/C=C/c2ccc(Cl)cc2)cc1 | Non-Toxic |  |  |  | 
≥ 256 mg/L | Cc1ccc(S(=O)(=O)N(CCO)c2ccccc2CN(C)C(=O)/C=C/c2ccco2)cc1 | Non-Toxic |  |  |  | 
≥ 256 mg/L | CN(Cc1ccccc1)Cc1ccccc1N(CCO)S(=O)(=O)c1ccc(C(F)(F)F)cc1 | Non-Toxic |  |  |  | 
32 mg/L | Cc1ccc(S(=O)(=O)N(CCO)c2ccccc2CN(C)C/C=C/c2ccc(Cl)cc2)cc1 | Non-Toxic |  |  |  | 
128 mg/L | Cc1ccc(S(=O)(=O)N(CCO)c2ccccc2CN(C/C=C/c2ccc(Cl)cc2)CC(C)C)cc1 | Non-Toxic |  |  |  | 
32 mg/L | CN(C/C=C/c1ccccc1)Cc1ccccc1N(CCO)S(=O)(=O)c1ccc(C(F)(F)F)cc1 | Non-Toxic |  |  |  | 
≥ 256 mg/L | CN(Cc1ccccc1N(CCO)S(=O)(=O)c1ccsc1)C(=O)/C=C/c1ccc(Cl)cc1 | Non-Toxic |  |  |  | 
≥ 256 mg/L | CC(=O)Nc1ccc(S(=O)(=O)N(CCO)c2ccccc2CN(C)C/C=C/c2ccc(Cl)cc2)cc1 | Non-Toxic |  |  |  | 
64 mg/L | CN(C/C=C/c1ccc(Cl)cc1)Cc1ccccc1N(CCO)S(=O)(=O)c1ccc(C(F)(F)F)cc1 | Non-Toxic |  |  |  | 
≥ 256 mg/L | CN(Cc1ccccc1N(CCO)S(=O)(=O)c1ccc([N+](=O)[O-])cc1)C(=O)/C=C/c1ccc(C(F)(F)F)cc1 | Non-Toxic |  |  |  | 
≥ 256 mg/L | Cc1ccc(S(=O)(=O)N(CCO)c2ccccc2CN(C(=O)/C=C/c2ccc(C(F)(F)F)cc2)C(C)C)cc1 | Non-Toxic |  |  |  | 
≥ 256 mg/L | Cc1ccc(S(=O)(=O)N(CCO)c2ccccc2CN(C)C(=O)/C=C/c2ccc(Br)s2)cc1 | Non-Toxic |  |  |  | 
32 mg/L | CN(Cc1ccccc1N(CCO)S(=O)(=O)c1ccc(C#N)cc1)C(=O)/C=C/c1ccc(C(F)(F)F)cc1 | Non-Toxic |  |  |  | 
32 mg/L | Cc1ccc(S(=O)(=O)N(CCO)c2ccccc2CN(C)C/C=C/c2ccc(Cl)c(Cl)c2)cc1 | Non-Toxic |  |  |  | 
≥ 256 mg/L | Cc1ccc(S(=O)(=O)N(CCO)c2ccccc2CN(C)C/C=C/c2ccccc2)cc1 | Non-Toxic |  |  |  | 
≥ 256 mg/L | CN(Cc1ccccc1NS(=O)(=O)c1ccc(F)cc1)C(=O)/C=C/c1ccc(C(F)(F)F)cc1 | Non-Toxic |  |  |  | 
≥ 256 mg/L | COc1ccc(/C=C/C(=O)N(C)Cc2ccccc2N(CCO)S(=O)(=O)c2ccc(C)cc2)cc1 | Non-Toxic |  |  |  | 
≥ 256 mg/L | COc1ccc(S(=O)(=O)N(CCO)c2ccccc2CN(C)C/C=C/c2ccccc2)cc1 | Non-Toxic |  |  |  | 
32 mg/L | CC(C)c1ccc(S(=O)(=O)N(CCO)c2ccccc2CN(C)C(=O)/C=C/c2ccc(C(F)(F)F)cc2)cc1 | Non-Toxic |  |  |  | 
128 mg/L | COc1ccc(S(=O)(=O)N(CCO)c2ccccc2CN(C/C=C/c2ccc(Cl)cc2)CC(C)C)cc1 | Non-Toxic |  |  |  | 
32 mg/L | CN(Cc1ccccc1N(CCO)S(=O)(=O)c1ccc(OC(F)(F)F)cc1)C(=O)/C=C/c1ccc(C(F)(F)F)cc1 | Non-Toxic |  |  |  | 
16 mg/L | CN(C/C=C/c1ccc(Cl)cc1)Cc1ccccc1N(CCO)S(=O)(=O)c1ccc(Cl)cc1 | Non-Toxic |  |  |  | 
64 mg/L | CN(Cc1ccccc1N(CCO)S(=O)(=O)c1ccc2c(c1)OCCO2)C(=O)/C=C/c1ccc(C(F)(F)F)cc1 | Non-Toxic |  |  |  | 
16 mg/L | Cc1ccc(S(=O)(=O)N(CCO)c2ccccc2CN(C)C(=O)/C=C/c2ccc(Cl)c(Cl)c2)cc1 | Non-Toxic |  |  |  | 
256 mg/L | CN(Cc1ccccc1N(CCO)S(=O)(=O)c1cccs1)C(=O)/C=C/c1ccc(Cl)cc1 | Non-Toxic |  |  |  | 
64 mg/L | Cc1ccc(/C=C/C(=O)N(C)Cc2ccccc2N(CCO)S(=O)(=O)c2ccc(C)cc2)cc1 | Non-Toxic |  |  |  | 

Source: ChEMBL document CHEMBL4368884, “Structure-activity relationship of the cinnamamide family of antibiotic potentiators for methicillin-resistant Staphylococcus aureus (MRSA)” (Medchemcomm, 2018)
